Data taken from article PMC11868578 (Nature Communications, 2025).
In brackets after ≈: the same amount, converted by molar mass.

T1: N WT (NWT) (Tomato spotted wilt virus (TSWV), UniProt P26000 1-258)
T1 sequence: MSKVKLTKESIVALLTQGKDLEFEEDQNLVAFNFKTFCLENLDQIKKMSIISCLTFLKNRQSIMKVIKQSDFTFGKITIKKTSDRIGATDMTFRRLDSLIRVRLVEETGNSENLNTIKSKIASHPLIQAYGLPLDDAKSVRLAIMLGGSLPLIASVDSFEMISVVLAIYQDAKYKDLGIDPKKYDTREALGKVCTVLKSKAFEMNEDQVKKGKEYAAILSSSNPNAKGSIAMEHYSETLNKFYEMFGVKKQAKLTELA


Columns and labels:
[1] = tested on: N-YFP IBs (N protein condensates); assay: N-YFP inclusion bodies; type: cell-based, Nicotiana benthamiana
[2] = tested on: TSWV; assay: Anti-TSWV assay, half-leaf method on Nicotiana glutinosa; type: in vivo, tomato spotted wilt virus; conditions: for Curative effect (%) / Inactive effect (%) (inactivation activity) / Protective effect (%): 500 µg/mL, half-leaf method, N. glutinosa, mean ± SD, n = 3; for EC50: Orthotospovirus tomatomaculae, in Nicotiana glutinosa
Procedure, shortened: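 Half-leaf test on healthy N. glutinosa, leaves pre-dusted with carborundum and virus extract brushed on. Curative: leaves rinsed 30 min after inoculation, then agent put on the right half. Protective: agent put on 12 h before inoculation. Inactivation: agent mixed 1:1 with virus extract on ice for 30 min, then put on the right half; left half got buffer-diluted virus. Plants grown at 25 °C day/23 °C night. Lesions counted after about 2 days. EC50 from 31.25–500 µg/mL.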

[3] = tested on: PVY; assay: Inactivation activity against PVY; type: in vivo; conditions: read-out: Inhibition rate (inactivation activity) against PVY
[4] = tested on: PMMoV; assay: Inactivation activity against PMMoV; type: in vivo; conditions: read-out: Inhibition rate (inactivation activity) against PMMoV
[5] = target: T1, N WT (NWT); assay: BLI

Row | Molecule | Effect on N-YFP particle number, leaves treated at 36 h ([1]; 36 hpi) | Effect on large N-YFP granules, leaves treated at 72 h ([1]; 72 hpi) | Curative effect (%) [2] | Inactive effect (%) (inactivation activity) [2] | Protective effect (%) [2] | Inactive effect (%) (inactivation activity) ([2]; listed as ningnanmycin) | EC50 [2] | inhibition at 500 µg/mL [3] | inhibition at 500 µg/mL [4] | Inactive effect (%) (inactivation activity) ([2]; listed as ribavirin) | Kd [5]
1 | OCCCCCCO [1,6-hexanediol] | significant reduction in particle number | difficult to observe a significant decrease in the number of large particles | – | – | – | – | – | – | – | – | –
2 | CNCC(=O)N[C@@H](CO)C(=O)N[C@H]1[C@H](O)[C@@H](O)[C@H](n2ccc(N)nc2=O)O[C@@H]1C(N)=O [Ningnanmycin] | – | – | 57.9 ± 1.5% | 69.3 ± 2.4% | 61.7 ± 5.2% | 69.3% | 149 ± 8.7 µg/mL (≈ 337 µM) | 77.6% | 72% | – | –
3 | NC(=O)c1ncn([C@@H]2O[C@H](CO)[C@@H](O)[C@H]2O)n1 [Ribavirin] | – | – | 39.2 ± 3.2% | 43.7 ± 7.5% | 40.4 ± 6.8% | – | 802 ± 12.6 µg/mL (≈ 3280 µM) | 55.3% | 56.5% | 43.7% | –
4 | GAGAGCAAUUGUGUCAGAA (ssRNA) [biotinylated RNA (BLI)] | – | – | – | – | – | – | – | – | – | – | 7.3 nM
